Measured values from ChEMBL document CHEMBL2384924, “Antagonists for the orphan G-protein-coupled receptor GPR55 based on a coumarin scaffold” (J Med Chem, 2013).
pIC50, pKi: −log10 of the molar value. The source made the active and inactive calls. How the calls were made is not given here.

Tests used:
[1] = target: T1, G-protein coupled receptor 55 (Homo sapiens, UniProt Q9Y2T6); assay: Antagonist activity at human GPR55 transfected in CHO cells assessed as inhibition of LPI-induced beta-arrestin recruitment at 10 uM incubated 60 mins prior to LPI addition by beta-arrestin translocation assay; type: cell-based; design: scale not given: the % may be the effect or the level left
T1 sequence (Q9Y2T6 whole entry): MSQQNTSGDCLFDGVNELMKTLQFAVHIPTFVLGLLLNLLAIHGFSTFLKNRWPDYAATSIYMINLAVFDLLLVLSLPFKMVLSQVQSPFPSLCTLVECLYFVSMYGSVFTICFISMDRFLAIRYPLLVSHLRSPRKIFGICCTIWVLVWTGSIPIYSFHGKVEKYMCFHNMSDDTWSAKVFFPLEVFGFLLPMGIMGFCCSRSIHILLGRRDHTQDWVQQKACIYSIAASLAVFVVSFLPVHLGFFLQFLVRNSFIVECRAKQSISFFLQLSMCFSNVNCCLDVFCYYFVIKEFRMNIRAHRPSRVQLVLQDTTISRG
How it was run: (§1)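 CHO cells stably expressing human GPR55 were seeded at 20,000 cells/well for 24 h at 37°C. Compound in PBS/10% DMSO/0.1% BSA was added 60 min before 1 µM LPI. Galacton-Star/Emerald-II/lysis buffer (pH 8) was applied for 60 min at RT, with luminescence read-out. Screening was at 10 µM (% inhibition). IC50 was measured where inhibition exceeded 60%. Three independent experiments in duplicate.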

[2] = target: T1, G-protein coupled receptor 55; assay: Agonist activity at human GPR55 transfected in CHO cells at 10 uM after 90 mins by beta-arrestin translocation assay; type: cell-based
How it was run: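 CHO cells stably expressing human GPR55 (β-galactosidase fragment complementation) were seeded at 20,000 cells/well in Opti-MEM with 2% FCS for 24 h at 37°C. Compound was diluted in PBS with 10% DMSO and 0.1% BSA, screened at 10 µM and incubated 90 min at 37°C. Galacton-Star/Emerald-II/lysis buffer (1:5:19) was added for 60 min at RT, then luminescence was read. Response is relative to 1 µM LPI (100%).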

[3] = target: T1, G-protein coupled receptor 55; assay: Antagonist activity at human GPR55 transfected in CHO cells assessed as inhibition of LPI-induced beta-arrestin recruitment incubated 60 mins prior to LPI addition by beta-arrestin translocation assay; type: cell-based; how it was run: as §1
[4] = target: T2, N-arachidonyl glycine receptor (Homo sapiens) (UniProt Q14330); assay: Antagonist activity at human GPR18 transfected in CHO cells assessed as delta9-THC-induced beta-arrestin recruitment at 10 uM incubated 60 mins prior to delta9-THC addition by beta-arrestin translocation assay; type: cell-based; design: scale not given: the % may be the effect or the level left
T2 sequence (whole entry): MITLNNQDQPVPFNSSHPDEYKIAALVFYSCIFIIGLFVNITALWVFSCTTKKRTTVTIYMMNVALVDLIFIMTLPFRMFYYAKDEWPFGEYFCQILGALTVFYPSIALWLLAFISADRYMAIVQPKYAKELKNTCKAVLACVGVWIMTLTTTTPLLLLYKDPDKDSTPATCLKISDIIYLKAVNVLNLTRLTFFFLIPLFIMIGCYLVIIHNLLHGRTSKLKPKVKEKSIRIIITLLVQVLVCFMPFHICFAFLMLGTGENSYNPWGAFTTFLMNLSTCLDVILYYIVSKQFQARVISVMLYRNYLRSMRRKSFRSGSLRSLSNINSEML
How it was run: (§2)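 CHO cells stably expressing human GPR18 were seeded at 20,000 cells/well for 24 h at 37°C. Compound in PBS/10% DMSO/0.1% BSA was added 60 min before the GPR18 agonist 3 at 10 µM. The supplier's detection reagent was used, and luminescence was read after 60 min at RT. Screening was at 10 µM (% inhibition); IC50 from concentration-inhibition curves. Three independent experiments in duplicate.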

[5] = target: Cannabinoid receptor 2 (Homo sapiens, UniProt P34972); assay: Displacement of [3H]-CP55,940 from human CB2 receptor transfected in CHOK1 cells; type: cell-based, CHO-K1
Cannabinoid receptor 2, sequence (P34972 whole entry): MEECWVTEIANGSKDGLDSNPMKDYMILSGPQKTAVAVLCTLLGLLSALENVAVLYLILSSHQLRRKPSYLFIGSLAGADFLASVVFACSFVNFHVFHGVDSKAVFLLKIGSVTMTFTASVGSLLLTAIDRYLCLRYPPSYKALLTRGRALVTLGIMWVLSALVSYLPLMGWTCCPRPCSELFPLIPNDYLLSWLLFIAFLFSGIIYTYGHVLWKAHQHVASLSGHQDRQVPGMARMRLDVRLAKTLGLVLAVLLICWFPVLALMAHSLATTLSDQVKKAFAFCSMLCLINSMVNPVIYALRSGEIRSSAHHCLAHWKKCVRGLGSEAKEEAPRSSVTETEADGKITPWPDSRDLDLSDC
How it was run: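 CHO cells stably expressing human CB2 supplied the membranes, 1 µg protein per vial. Compounds were screened at 10 µM, and full competition curves were run where inhibition was about 50% or more. Three independent experiments in duplicate.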

[6] = target: T3, Cannabinoid receptor 1 (Homo sapiens, UniProt P21554); assay: Displacement of [3H]-CP55,940 from human CB1 receptor transfected in CHOK1 cells at 10 uM; type: cell-based; settings: CHO-K1
T3 sequence (P21554 whole entry): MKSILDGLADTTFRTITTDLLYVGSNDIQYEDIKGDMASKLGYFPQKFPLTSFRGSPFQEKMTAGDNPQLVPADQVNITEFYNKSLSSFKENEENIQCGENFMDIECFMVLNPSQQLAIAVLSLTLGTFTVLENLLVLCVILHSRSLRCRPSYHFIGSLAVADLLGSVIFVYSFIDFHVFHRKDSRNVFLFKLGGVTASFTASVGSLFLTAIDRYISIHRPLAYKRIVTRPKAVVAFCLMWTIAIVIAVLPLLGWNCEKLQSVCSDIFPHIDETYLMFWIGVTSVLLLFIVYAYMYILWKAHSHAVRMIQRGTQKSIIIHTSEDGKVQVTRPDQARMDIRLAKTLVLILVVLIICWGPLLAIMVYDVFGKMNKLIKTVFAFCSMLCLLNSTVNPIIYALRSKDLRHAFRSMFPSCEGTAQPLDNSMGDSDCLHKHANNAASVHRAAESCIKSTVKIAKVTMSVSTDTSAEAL
How it was run: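 Human CB1 from membrane preparations of stably transfected CHO cells, 25 µg protein per vial. Competition with [3H]CP55,940 at 0.1 nM final, with test compound at 10 µM, read as % inhibition of radioligand binding. Final DMSO 2.5%. Three independent experiments in duplicate.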

[7] = target: T3, Cannabinoid receptor 1; assay: Displacement of [3H]-CP55,940 from human CB1 receptor transfected in CHOK1 cells; type: cell-based, CHO-K1
[8] = target: T4, N-arachidonyl glycine receptor (Homo sapiens, UniProt Q14330); assay: Antagonist activity at human GPR18 transfected in CHO cells assessed as delta9-THC-induced beta-arrestin recruitment incubated 60 mins prior to delta9-THC addition by beta-arrestin translocation assay; type: cell-based; how it was run: as §2
T4 sequence (Q14330 whole entry): T2 sequence (whole entry)

## Cc1cc2cc(Cl)cc(Br)c2oc1=O
[1]
  Activity: 45%
[2]
  Activity: inactive
[3]
  pIC50: < 5.00

## COc1ccc2cc(Cc3ccccc3)c(=O)oc2c1
[1]
  Activity: 53%
[2]
  Activity: inactive
[3]
  pIC50: 5.00

## COc1cccc2cc(Cc3ccccc3)c(=O)oc12
[1]
  Activity: 5%
[2]
  Activity: inactive
[3]
  pIC50: < 5.00

## O=c1oc2cccc(O)c2cc1Cc1ccccc1
[1]
  Activity: 6%
[2]
  Activity: inactive
[3]
  pIC50: < 5.00

## COc1cccc(Cc2cc3c(OC)cccc3oc2=O)c1
[1]
  Activity: 54%
[2]
  Activity: inactive
[3]
  pIC50: 5.00

## COc1cccc2oc(=O)c(Cc3ccccc3)cc12
[1]
  Activity: 43%
[2]
  Activity: inactive
[3]
  pIC50: < 5.00

## Cc1ccccc1Cc1cc2c(C)c(O)c(C)c(C)c2oc1=O
[4]
  Activity: 38%
[5]
  pKi: 5.81
[6]
  Activity: 45%
[2]
  Activity: inactive
[7]
  pKi: ≤ 5.00
[3]
  pIC50: 5.29
[8]
  pIC50: < 5.00

## CCCCCc1cc(OC)c2cc(Cc3ccccc3)c(=O)oc2c1
[1]
  Activity: 36%
[2]
  Activity: inactive
[3]
  pIC50: < 5.00

## O=c1oc2ccc(I)cc2cc1Cc1ccccc1
[1]
  Activity: 46%
[2]
  Activity: inactive
[3]
  pIC50: < 5.00

## CCCCCc1cc(OC)c2cc(Cc3ccc(F)cc3)c(=O)oc2c1
[1]
  Activity: 57%
[2]
  Activity: inactive
[3]
  pIC50: 5.00

## CCCCCCC(C)(C)c1cc(OC)c2cc(Cc3ccccc3)c(=O)oc2c1
[1]
  Activity: 51%
[4]
  Activity: 31%
[2]
  Activity: inactive
[3]
  pIC50: 5.00
[8]
  pIC50: < 5.00

## COc1cccc(Cc2cc3c(OC)cc(CBr)cc3oc2=O)c1
[1]
  Activity: 18%
[2]
  Activity: inactive
[3]
  pIC50: < 5.00

## CCCCCc1cc(O)c2cc(Cc3cccc(Cl)c3)c(=O)oc2c1
[1]
  Activity: 30%
[2]
  Activity: inactive
[3]
  pIC50: < 5.00

## Cc1c(O)c(C)c2cc(Cc3ccc(F)cc3)c(=O)oc2c1C
[4]
  Activity: 47%
[5]
  pKi: 6.35
[6]
  Activity: 34%
[2]
  Activity: inactive
[7]
  pKi: < 5.00
[3]
  pIC50: 4.99
[8]
  pIC50: ≤ 5.00

## COc1c(C)c(C)c2oc(=O)c(Cc3ccc(F)cc3)cc2c1C
[4]
  Activity: 32%
[5]
  pKi: 5.83
[6]
  Activity: 49%
[2]
  Activity: inactive
[7]
  pKi: 5.00
[3]
  pIC50: 4.87
[8]
  pIC50: < 5.00

## CCCCCc1cc(O)c2cc(Cc3ccccc3)c(=O)oc2c1
[1]
  Activity: 0%
[2]
  Activity: inactive
[3]
  pIC50: < 5.00

## O=c1oc2ccccc2cc1Cc1ccccc1
[1]
  Activity: 28%
[2]
  Activity: inactive
[3]
  pIC50: < 5.00

## CCCCC1(c2cc(OC)c3cc(Cc4ccccc4OC)c(=O)oc3c2)CCCC1
[1]
  Activity: 30%
[4]
  Activity: 25%
[2]
  Activity: inactive
[3]
  pIC50: < 5.00
[8]
  pIC50: < 5.00

## COc1cc(C)cc2oc(=O)c(Cc3ccccc3)cc12
[4]
  Activity: 24%
[5]
  pKi: ≤ 5.00
[6]
  Activity: 45%
[2]
  Activity: inactive
[7]
  pKi: ≤ 5.00
[3]
  pIC50: 5.17
[8]
  pIC50: < 5.00

## COc1cc(Br)cc2cc(C)c(=O)oc12
[1]
  Activity: 16%
[2]
  Activity: inactive
[3]
  pIC50: < 5.00

## O=c1oc2ccc3ccccc3c2cc1Cc1ccccc1
[2]
  Activity: inactive
[3]
  pIC50: 5.55

## COc1cccc2cc(C)c(=O)oc12
[1]
  Activity: 7%
[2]
  Activity: inactive
[3]
  pIC50: < 5.00

## COc1ccc2oc(=O)c(Cc3ccccc3)cc2c1
[1]
  Activity: 54%
[2]
  Activity: inactive
[3]
  pIC50: 5.00

## CCCCCc1cc(O)c2cc(Cc3ccccc3C)c(=O)oc2c1
[1]
  Activity: 19%
[4]
  Activity: 10%
[2]
  Activity: inactive
[3]
  pIC50: < 5.00
[8]
  pIC50: < 5.00

## COc1ccc2oc(=O)c(C)cc2c1
[1]
  Activity: 13%
[2]
  Activity: inactive
[3]
  pIC50: < 5.00

## Cc1cc2c(ccc3ccccc32)oc1=O
[1]
  Activity: 28%
[2]
  Activity: inactive
[3]
  pIC50: < 5.00

## Cc1ccc(Cc2cc3c(O)cc(C)cc3oc2=O)cc1
[1]
  Activity: 42%
[2]
  Activity: inactive
[3]
  pIC50: < 5.00

## COc1ccccc1Cc1cc2c(C)ccc(C)c2oc1=O
[4]
  Activity: 0%
[5]
  pKi: 5.17
[6]
  Activity: 16%
[2]
  Activity: inactive
[7]
  pKi: < 5.00
[3]
  pIC50: 5.15
[8]
  pIC50: < 5.00

## CCCCCCC(C)(C)c1cc(OC)c2cc(Cc3ccccc3OC)c(=O)oc2c1
[1]
  Activity: 25%
[4]
  Activity: 26%
[2]
  Activity: inactive
[3]
  pIC50: < 5.00
[8]
  pIC50: < 5.00

## CCCCCc1cc(OC)c2cc(Cc3cc(C)c(OC)c(C)c3)c(=O)oc2c1
[1]
  Activity: 44%
[2]
  Activity: inactive
[3]
  pIC50: < 5.00

## COc1cccc(Cc2cc3c(OC)cc(Br)cc3oc2=O)c1
[4]
  Activity: 31%
[6]
  Activity: 38%
[2]
  Activity: inactive
[3]
  pIC50: 5.40
[8]
  pIC50: < 5.00

## COc1ccc2cc(C)c(=O)oc2c1
[1]
  Activity: 25%
[2]
  Activity: inactive
[3]
  pIC50: < 5.00

## COc1c(C)c(C)c2oc(=O)c(Cc3ccccc3C)cc2c1C
[4]
  Activity: 33%
[5]
  pKi: 6.18
[2]
  Activity: inactive
[7]
  pKi: 5.10
[3]
  pIC50: 5.11
[8]
  pIC50: < 5.00

## CCCCCCC(C)(C)c1ccc([C@@H]2C[C@H](O)CC[C@H]2CCCO)c(O)c1 [CP-55940]
[8]
  pIC50: 5.22

## CCCCCc1cc(OC)c2cc(Cc3ccccc3Cl)c(=O)oc2c1
[4]
  Activity: 25%
[2]
  Activity: inactive
[3]
  pIC50: 5.05
[8]
  pIC50: < 5.00

## COc1c(C)c(C)c2oc(=O)c(Cc3ccccc3)cc2c1C
[4]
  Activity: 46%
[5]
  pKi: 5.75
[6]
  Activity: 42%
[2]
  Activity: inactive
[7]
  pKi: ≤ 5.00
[3]
  pIC50: 4.89
[8]
  pIC50: ≤ 5.00

## Cc1cc(O)c2cc(Cc3ccccc3C)c(=O)oc2c1
[1]
  Activity: 45%
[2]
  Activity: inactive
[3]
  pIC50: < 5.00

## CCCCCc1cc(OC)c2cc(Cc3cccc(Cl)c3)c(=O)oc2c1
[1]
  Activity: 36%
[2]
  Activity: inactive
[3]
  pIC50: < 5.00

## CCCCCc1cc(OC)c2cc(Cc3cccc(C)c3)c(=O)oc2c1
[1]
  Activity: 27%
[2]
  Activity: inactive
[3]
  pIC50: < 5.00

## Cc1c(O)c(C)c2cc(Cc3ccccc3)c(=O)oc2c1C
[4]
  Activity: 16%
[5]
  pKi: 5.47
[6]
  Activity: 21%
[2]
  Activity: inactive
[7]
  pKi: < 5.00
[3]
  pIC50: 5.03
[8]
  pIC50: < 5.00

## CCCCCc1cc(O)c2cc(Cc3ccccc3O)c(=O)oc2c1
[1]
  Activity: 37%
[2]
  Activity: inactive
[3]
  pIC50: < 5.00

## Cc1cc2cc(I)ccc2oc1=O
[1]
  Activity: 40%
[2]
  Activity: inactive
[3]
  pIC50: < 5.00

## COc1ccccc1Cc1cc2c(C)c(OC)c(C)c(C)c2oc1=O
[4]
  Activity: 27%
[5]
  pKi: 6.47
[2]
  Activity: inactive
[7]
  pKi: 5.44
[3]
  pIC50: 6.01
[8]
  pIC50: < 5.00

## COc1cccc(Cc2cc3c(OC)cc(CO)cc3oc2=O)c1
[1]
  Activity: 13%
[2]
  Activity: inactive
[3]
  pIC50: < 5.00

## CCCCCc1cc(O)c2cc(Cc3ccccc3Cl)c(=O)oc2c1
[1]
  Activity: 0%
[4]
  Activity: 0%
[2]
  Activity: inactive
[3]
  pIC50: < 5.00
[8]
  pIC50: < 5.00

## CCCCCc1cc(O)c2cc(Cc3cccc(C)c3)c(=O)oc2c1
[1]
  Activity: 19%
[2]
  Activity: inactive
[3]
  pIC50: < 5.00

## COc1ccc(Br)c2oc(=O)c(Cc3ccccc3)cc12
[1]
  Activity: 2%
[2]
  Activity: inactive
[3]
  pIC50: < 5.00
